# FGF22 binding = FGF22 (human) thermal shift binding | activity (Tm shift, normalised), % at 9.99 µM | recombinant FGF22 thermal shift, SYPRO orange fluorescence; percent of sucrose octasulfate shift, DMSO zero | 1.5% of 340,000 active | Q9HCT0;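 active = mean Tm shift, scaled 0 neutral to 100 positive control, at about 1.3% or above, every replicate too, limit read from the data; inconclusive = no clear call, values can overlap the other calls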
# DENV2 CPE rescue = DENV2-induced cell death inhibition | DENV2-infected cells, cytopathic effect rescue, plate reader | CPE inhibition, % at 9.99 µM | 1.7% of 350,000 active; in the data active = CPE inhibition above about 20%, passing the limit was not always enough; inconclusive = no clear call, values can overlap the other calls; tested in BHK-21 cells;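 note: 0% = median of neutral control wells and 100% = median of positive control wells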
# CFTR F508del cor = correctors of CFTR F508del function in bronchial epithelial cells; CFBE cells, YFP halide quenching; stimulated with forskolin plus potentiator P3; % fluorescence drop versus neutral controls; activity (quench increase), % at 7.58 µM; 0.36% of 350,000 active; AID 720511;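 active = mean added fluorescence quench of at least 8% versus neutral control, with both replicates also reaching 8%; inconclusive = only one of the mean or replicate conditions met; inactive = mean below 8% and not both replicates reaching 8%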;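 note: cells transiently co-express mutant CFTR-F508del with the halide-sensitive YFP; corrector assay measuring rescue of mutant channel to the surface after 24 h compound exposure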
# ERAP1 inh = ERAP1 (human) enzyme inhibition | AID 652197 | inhibition, % at 10.7 µM | Q9NZ08 | recombinant ERAP1, Leu-AMC fluorescence, 60 min | 0.15% of 340,000 active;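 active = mean replicate inhibition of at least 30%, or all replicates individually reaching that 30% level; inactive = mean below 30% and not every replicate reaching it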;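 note: 0% = neutral control wells and 100% = L-leucinethiol positive control wells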
# Target sequence (Q9NZ08 whole entry, looked up): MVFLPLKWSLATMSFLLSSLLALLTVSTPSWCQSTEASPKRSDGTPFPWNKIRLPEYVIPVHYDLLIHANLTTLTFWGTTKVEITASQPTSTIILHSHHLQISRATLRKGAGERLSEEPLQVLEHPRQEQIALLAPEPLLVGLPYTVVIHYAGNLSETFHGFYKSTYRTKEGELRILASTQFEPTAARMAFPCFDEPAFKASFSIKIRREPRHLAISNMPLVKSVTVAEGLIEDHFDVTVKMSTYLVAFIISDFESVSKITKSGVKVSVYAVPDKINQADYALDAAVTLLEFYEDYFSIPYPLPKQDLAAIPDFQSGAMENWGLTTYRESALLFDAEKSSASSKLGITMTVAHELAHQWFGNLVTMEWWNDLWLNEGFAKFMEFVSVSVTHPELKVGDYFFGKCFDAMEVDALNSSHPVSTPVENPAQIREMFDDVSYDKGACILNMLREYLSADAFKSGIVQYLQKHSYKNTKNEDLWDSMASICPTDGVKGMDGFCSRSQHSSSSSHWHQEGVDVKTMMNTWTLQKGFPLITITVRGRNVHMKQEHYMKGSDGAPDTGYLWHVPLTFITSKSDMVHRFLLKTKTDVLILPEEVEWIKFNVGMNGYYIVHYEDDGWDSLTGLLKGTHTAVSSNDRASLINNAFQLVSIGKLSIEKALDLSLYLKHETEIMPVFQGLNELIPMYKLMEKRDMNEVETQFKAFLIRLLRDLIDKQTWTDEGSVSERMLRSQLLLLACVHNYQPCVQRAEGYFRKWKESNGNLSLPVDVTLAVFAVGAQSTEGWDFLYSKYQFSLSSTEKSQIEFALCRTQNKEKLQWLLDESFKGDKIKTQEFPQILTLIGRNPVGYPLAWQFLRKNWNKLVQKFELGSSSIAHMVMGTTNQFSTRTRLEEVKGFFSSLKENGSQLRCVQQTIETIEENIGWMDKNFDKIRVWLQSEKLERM
# E-sel inducer = induces E-selectin expression in human endothelial cells | HUVEC E-selectin immunofluorescence imaging; normalized: neutral wells 0, TNF-alpha wells 100 | activation, % at 7.58 µM | 0.37% of 260,000 active | AID 686992;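 active = mean E-selectin-positive cell signal at least 10% of the positive control, reached in at least 60% of replicates, without over 20% cell loss; inconclusive = no rule given, readout overlaps actives, possibly toxicity-flagged; inactive = the rest, including those meeting only one limit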
#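 assay system = HUVEC, human umbilical vein endothelial cells | input = 3,000 HUVEC seeded per well | medium = EGM-2 growth medium on 0.1% gelatin-coated wells | dosing = one compound dose added by pin transfer | signal = immunofluorescence imaging | read-out basis = % PE-positive cells | control set = TNF-alpha, DMSO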
# Numbers without * were called inactive; ? = inconclusive; nt = no result shown; ! = not confirmed by another sample. The list is not random: actives were taken first. Their share in the collection is about 3.7%.
SMILES,FGF22 binding,DENV2 CPE rescue,CFTR F508del cor,ERAP1 inh,E-sel inducer
CN1CCN(C(=O)/C(=C\c2cccnc2)NC(=O)c2cccc(Br)c2)CC1,1.4*,?,-2,-3,nt
O=C(O)CNC(=O)c1ccccc1Br,43*,-6,0,-6,5
CCCNC(=O)N(C)C[C@@H]1Oc2ncc(-c3ccncc3)cc2C(=O)N([C@H](C)CO)C[C@@H]1C,0,?,-1,33*!,0
COc1ccc(C=Nc2ccc3[nH]ncc3c2)c(O)c1,43*,-3,-1,0,nt
C[C@H](CO)N1C[C@H](C)[C@H](CN(C)C(=O)Nc2ccc3c(c2)OCO3)OCCCC[C@H](C)Oc2ccc(NC(=O)c3ccncc3)cc2C1=O,0,-2,0,1,0
O=C([C@@H]1[C@@H](CO)[C@@H]2Cn3c(ccc(C4=CCCC4)c3=O)[C@H]1N2C(=O)c1ccncc1)N1CCOCC1,0,-2,nt,-4,0
COc1ccc2c3c([nH]c2c1)[C@@H](CO)N(C(=O)Nc1c(C)noc1C)CC31CCN(CC2CC2)CC1,0,-5,-1,-1,0
COc1ccc(NC(=O)N(C)C[C@@H]2Oc3c(NS(=O)(=O)c4cccs4)cccc3C(=O)N([C@@H](C)CO)C[C@@H]2C)cc1,0,-1,0,2,1
Cc1nnc(SCC(=O)N2CCN(C(=O)c3ccco3)CC2)n1-c1ccccc1,43*,0,-1,3,5
Cc1ccc(S(=O)(=O)N2c3ccc(S(N)(=O)=O)cc3CC2C)cc1 (stereo unspecified),44*,-3,4,3,nt
COc1ccc(NC2CC(=O)N(c3cccc([N+](=O)[O-])c3)C2=O)cc1 (stereo unspecified),0,-6,-4,-1,nt
Cc1ccc(S(=O)(=O)N(C)C[C@@H]2Oc3ncc(-c4ccc(F)cc4)cc3C(=O)N([C@H](C)CO)C[C@@H]2C)cc1,0,-10,-2,0,0
O=C(NNC(=S)Nc1ccccc1)C1CCCCC1,44*,-12,0,-3,nt
CCCNC(=O)N1CC[C@@H]2[C@H]1c1cc(C#Cc3ccc(OC)cc3)ccc1N(C)[C@@H]2CO,0,-2,1,0,1
COc1ccc(CC(=O)NC2CCCCCC2)c(OC)c1,0,64*,0,1,nt
COCC(=O)Nc1ccc2c(c1)C(=O)N(C)C[C@H](OC)[C@H](C)CN(Cc1cncnc1)[C@@H](C)CO2,0,6,-3,-1,0
COCC(=O)Nc1ccc2c(c1)[C@@H]1C[C@H](CC(=O)N[C@@H](C)c3ccccc3)O[C@@H](CO)[C@@H]1O2,1,10,2,0,0
COc1ccc2c3c(n(C)c2c1)[C@H](CO)NCC31CN(C(=O)Nc2ccc3c(c2)OCO3)C1,0,-1,4,0,0
S=C(NCc1ccccn1)Nc1ccccc1,44*,7,-2,-2,nt
O=C(C1CC1)N1CC[C@H]2[C@H](CO)Nc3ccc(Br)cc3[C@H]21,0,27*,4,2,0
C[C@@H]1CN([C@H](C)CO)C(=O)c2cc(NS(=O)(=O)c3ccccc3)ccc2O[C@@H](C)CCCCO[C@H]1CN(C)Cc1ccc(Cl)c(Cl)c1,1,23*,3,-2,0
CN=C(N)NC(=O)Nc1c(C)cccc1C,0,4,0,-3,0
CC(C)OC(=O)CC1C(=O)NCCN1C(=S)NC(=O)c1ccccc1Cl (stereo unspecified),44*,4,3,-2,nt
CCOCCCNc1nc2nc3ccc(C)cn3c(=O)c2cc1C(=O)NCC1CCCO1 (stereo unspecified),0,nt,2,57*,0
CCCCCCCCCCOC(=O)Cn1c(COc2ccccc2C)[n+](C)c2ccccc21,nt,nt,nt,33*,nt
CN(C)C(=O)[C@H]1[C@H](CO)[C@H]2Cn3c(ccc(C4=CCCC4)c3=O)[C@H]2N1Cc1ccccn1,0,-10,0,1,0
COC(=O)c1ccc(COc2ccccc2/C=C(\C#N)C(=O)Nc2ccc(C)cc2C)cc1,0,3,nt,37*,nt
Clc1cccc(Cl)c1OCCCCN1CCCCC1,0,-2,-2,4,0
C[C@H](CO)N1C[C@H](C)[C@H](CN(C)Cc2ccccc2)Oc2ncc(/C=C/c3ccccc3)cc2C1=O,0,-3,1,-2,0
CCC(=O)N1CCCCN2[C@H](C1)[C@@H](c1ccc(C#Cc3ccccc3F)cc1)[C@@H]2CO,0,-20,6,7,-1
